Compound activity (PubChem BioAssay)
MPTP block: permeability transition pore inhibition. isolated mouse mitochondria, Ca2+ swelling absorbance, 30 min. AID 602449. 1.4% of 360,000 active. inhibition, % at 10 µM;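 active = inhibition of 50% or more, scaled per plate between neutral and stimulator controls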
MC4R barr agon: human MC4R agonism via beta-arrestin; activation, % at 8.9 µM; U2OS MC4R beta-arrestin complementation, luminescence; percent of melanotan II response, DMSO zero; P32245; 0.98% of 360,000 active;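 active = activation above a per-plate cutoff, the mean activation of sample wells on that plate plus 3 SD, cut at about 8% in these data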
Target sequence (P32245 whole entry, looked up): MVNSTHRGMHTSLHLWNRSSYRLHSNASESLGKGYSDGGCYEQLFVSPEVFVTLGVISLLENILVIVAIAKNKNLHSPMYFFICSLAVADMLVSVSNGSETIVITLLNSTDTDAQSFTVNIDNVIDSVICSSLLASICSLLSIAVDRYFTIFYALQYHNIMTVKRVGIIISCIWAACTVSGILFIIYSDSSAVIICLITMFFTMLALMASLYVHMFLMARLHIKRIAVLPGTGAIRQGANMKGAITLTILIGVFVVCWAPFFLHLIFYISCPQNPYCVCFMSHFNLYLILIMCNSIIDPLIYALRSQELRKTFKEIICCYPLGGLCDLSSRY
ATG4B inhibitor: inhibitors of human ATG4B cysteine protease. Q9Y4P1. ATG4B cleavage of LC3-PLA2, NBD-HPC fluorescence, 1 h. inhibition, % at 8.33 µM. 0.51% of 340,000 active. AID 504462; in the data active = inhibition above about 40%
MC4R antagonist: antagonists of human melanocortin 4 receptor (MC4R); P32245; MC4R-expressing cells, MTII-stimulated cAMP, LANCE TR-FRET; inhibition, % at 6.5 µM; 0.48% of 360,000 active;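 active = inhibition above its plate's cutoff, the mean of tested wells on that plate plus 3 SD, cut at about 29% in these data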
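Material: human MC4R-expressing U2OS cells. Probe or stimulus: Melanotan II challenge. Dosing: 6.5 µM single dose. Times: 30-min compound, 1-h challenge, 1-h detection, room temperature. Technique: TR-FRET with Eu-cAMP and labeled anti-cAMP, 671 nm. Replication: singlicate.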
SMARCA2 act: activators of SMARCA2 function; MG213 cells, MMTV-luciferase reporter, dexamethasone, overnight; 1% of 370,000 active; activation, % at 9.1 µM; in the data active = activation above about 7.8%
MPTP counter: membrane potential counter-screen of mitochondrial pore inhibitors; shares compounds with MPTP block; isolated mitochondria, Rhodamine 123 fluorescence; inhibition, % at 10 µM; 78% of 5,000 active; AID 624504; in the data active = inhibition above about 22%
MPTP swell DR: dose response confirmation of mitochondrial permeability transition pore inhibitors; shares compounds with MPTP block; 58% of 780 active; IC50, µM; isolated mitochondria swelling, absorbance; AID 651561; in the data active = IC50 below about 20 µM
MPTP counter DR: active in counter-screen for permeability transition pore inhibitors. shares compounds with MPTP block. isolated mitochondria counterscreen, fluorescence read-out. IC50, µM. 49% of 780 active; in the data active = IC50 below about 80 µM
Hits are given with their value; i = inactive; nt = not tested or not shown. Rows were chosen to be rich in hits. Some 4.1% of all compounds tested hit in one or more screens of this group.

SMILES	MPTP block	MC4R barr agon	ATG4B inhibitor	MC4R antagonist	SMARCA2 act	MPTP counter	others
O=C(Cc1ccccc1)c1nc2ccccc2s1	i	i	i	i	i	nt
CCn1c(SCC(=O)NN=Cc2c[nH]c3ccccc23)nc2ccccc21	nt	nt	nt	nt	i	nt
O=C(NN=C/C=C/c1ccco1)c1cc(-c2ccc(Cl)cc2)n[nH]1	nt	nt	nt	nt	i	nt
CCN(C(=O)CSc1nnc(-c2cccnc2)n1Cc1ccco1)c1ccccc1C	nt	nt	nt	nt	i	nt
Cc1ccc(S(=O)(=O)c2cc3cc(Br)ccc3oc2=O)cc1	i	i	i	i	i	nt
Cc1nc2ccccc2cc1OCc1ccc(Cl)cc1	96	i	i	i	i	104
COc1cc(/C=N\NC(=O)CNC(=O)C2COc3ccccc3O2)ccc1O (centres undefined)	i	i	i	i	i	nt
CC1(O)CC(c2ccc(Cl)cc2)=NN1C(=O)c1ccc(Cl)cc1 (centres undefined)	68	i	i	i	i	88
OC(c1ccc(F)cc1)c1nc(-c2ccncc2)cs1 (centres undefined)	65	i	nt	i	i	57
COc1ccc(-n2c(C)cc(C(=O)COC(=O)c3cc(NC(=O)c4cccs4)c(OC)c(OC)c3)c2C)cc1	i	i	i	i	i	nt
CC(C)(C)c1ccc(-c2nnc(SCC3CCCCO3)n2-c2ccc(Cl)cc2)cc1 (centres undefined)	nt	nt	nt	nt	i	nt
NC(=O)[C@@H]1CCCN1C(=O)[C@@H](Cc1ccccc1)NC(=O)[C@H]1O[C@@H](n2ccc(=O)[nH]c2=O)[C@H](O)[C@@H]1O	nt	nt	nt	nt	i	nt
O=C(Nc1cccc(Cl)c1)Nc1ccnc(-c2cccnc2)n1	76.7	i	i	i	i	87.4
CCCCN1CN2CCc3ccccc3C2CS1(=O)=O (centres undefined)	nt	nt	nt	nt	i	nt
O=C(Cc1ccc(F)cc1)Nc1nc(-c2ccc(F)c(F)c2)cs1	59	i	i	i	i	86
CNC(=S)N/N=C/c1cccc(OCc2ccccc2F)c1	70	i	i	i	i	28
Cc1cc(C)nc(N2CCN(C(=O)CSc3nc4ccccc4nc3N3CC(C)OC(C)C3)CC2)n1 (centres undefined)	nt	nt	nt	nt	i	nt
COc1ccc(C(=O)CSc2nnc(Cn3cnc4ccccc43)o2)cc1	84	i	i	i	i	66
CCN1CCN(CCNC(=O)c2ccc3nc(-c4cccc(C)c4)c(-c4cccc(C)c4)nc3c2)CC1	95.9	i	i	i	i	i
CCc1c(C)c(C#N)c2[nH]c3ccccc3n2c1=S	89.6	i	i	i	i	80.7
Cc1ccc(CN2CC(N3CCC[C@@H]3C)CS2(=O)=O)cc1 (some centres undefined)	nt	nt	nt	nt	i	nt
O=C(COc1ccc([N+](=O)[O-])cc1)Nc1cc(C(=O)O)cc(C(=O)O)c1	i	i	i	i	i	nt
Cc1ccc(NC(=O)OCCCN2C(=O)CCC23CCC(C)CC3)cc1C (centres undefined)	nt	nt	nt	nt	i	nt
COc1ccc(C(C)=NNc2ccc([N+](=O)[O-])cc2S(=O)(=O)Nc2ccccc2C(=O)O)c(OC)c1	86.5	i	i	i	i	37.6
COC(=O)[C@]12C[C@H](CC(=O)NCC3CCCCC3)C(=O)N(Cc3cccc4ccccc34)C1=C[C@H](C1CCCC1)O[C@@H]2C	nt	nt	nt	nt	i	nt
SMILES	MPTP block	MC4R barr agon	ATG4B inhibitor	MC4R antagonist	SMARCA2 act	MPTP counter	others
N#Cc1ccc(-c2ccc(OCC(=O)Nc3cccnc3)cc2)cc1	i	i	i	i	i	nt
O=C(Nc1cccc(Cl)c1)Nc1nc(-c2ccccc2)cs1	94	i	i	i	i	83
O=C(Nc1nnc(-c2ccccc2Cl)o1)c1nc2ccccc2s1	96	i	i	i	i	i
Cc1ncc(CO)c(/C=N/NC(=S)Nc2cccc(Cl)c2)c1O	78.4	i	i	i	nt	79.2
CC(C)CC1C(C#N)=C(N)SC(N)=C1C#N	62.2	i	i	i	i	78.3
COc1ccc(-c2ccc3c(N)c(C(=O)c4cccc(OC)c4)sc3n2)cc1	i	i	i	i	i	nt
CCn1c2c(n(C(C)=O)c1=O)C[C@@H](c1ccccc1)[C@@H](C)[C@@H](C(=O)N1CCCC1)C2	nt	nt	nt	nt	i	nt
Cc1nc(N2CCC(C)CC2)c2c(C)c(C(=O)Nc3ccc4c(c3)OCCO4)sc2n1	i	i	i	i	i	nt
O=C(CSc1nc2cc(Cl)ccc2s1)NC1CCCc2ccccc21 (centres undefined)	i	i	i	i	i	nt
CCOc1cc(C)c(S(=O)(=O)Nc2ccc3cn[nH]c3c2)cc1C	72.5	i	i	i	nt	75.9
CCOc1ccc(Br)cc1/C(C)=N\NC1=NCCN1	107.6	i	i	i	i	66.9
O=C(NC(CC1=CCCCC1)c1ccc2ccccc2c1)C(F)(F)F (centres undefined)	nt	nt	nt	nt	i	nt
CC1CCCC(NC(=S)Nc2cccc(S(=O)(=O)N(C)C)c2)C1C (centres undefined)	72.8	i	i	i	i	92.0
Cc1cccc(Cl)c1-n1nnnc1C1(C)CSCC(=O)N1Cc1ccc(F)cc1 (centres undefined)	nt	nt	nt	nt	i	nt
CC(=NNC1=NCCN1)c1cnn(C2=NCCN2)c1C	i	nt	nt	nt	i	nt
Cc1cc(=O)[nH]c(SCC(=O)O)c1C#N	i	i	i	i	i	nt
Oc1ccc(Cl)cc1CNc1cnc2ccccc2c1	i	i	i	i	i	nt
CCCC[C@H]1C2CC(OC(=O)Nc3cccc(Cl)c3)C(C2)[C@H]2CCCCN21 (some centres undefined)	nt	nt	nt	nt	i	nt
C=CCN(C)CC#Cc1ccc(OC)cc1	nt	nt	nt	nt	i	nt
CCOc1ccc2[nH]c3c(NCCC(C)C)ncnc3c2c1	78.0	i	i	i	i	67.1
C=CCCC1CN(Cc2ccc(OC)cc2)S(=O)(=O)c2c(cccc2N2CCCC2)O1 (centres undefined)	nt	nt	nt	nt	i	nt
COC[C@@H](OC(C)=O)[C@H]1OCc2ccccc2[C@@H]1/C=C/c1ccccc1	nt	nt	nt	nt	i	nt
COC(=O)Cc1ccc(NC(=S)NCCSc2ccc(Cl)cc2)cc1	62.8	i	i	i	i	77.0
O=S(=O)(c1cc(F)ccc1F)N1CCN(c2ncnc3ccccc23)CC1	94.6	i	i	i	i	91.8
